Compound activity: PubChem BioAssay, Broad Institute
The list is not random: actives were taken first. Their share in the collection is about 2.8%.
SIRT5 block = sirtuin-5 (human) deacylase inhibition. Q9NXA8. Purified SirT5, succinyl-peptide AMC, trypsin-coupled fluorescence. inhibition, % at 15 µM. hit rate 1.1% among 330,000. AID 652115; in the data active = inhibition above about 15%; inconclusive = no clear call, values can overlap the other calls
DENV2 CPE = DENV2-induced cell death inhibition; DENV2-infected cells, cytopathic effect rescue, plate reader; CPE inhibition, % at 9.99 µM; hit rate 1.7% among 350,000; in the data active = CPE inhibition above about 20%, passing the limit was not always enough; inconclusive = no clear call, values can overlap the other calls; tested in BHK-21 cells;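 note: 0% = median of neutral control wells and 100% = median of positive control wells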
E-sel inducer = E-selectin induction on HUVECs; P16581; HUVEC E-selectin immunofluorescence imaging; normalized: neutral wells 0, TNF-alpha wells 100; activation, % at 7.58 µM; hit rate 0.37% among 260,000;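 active = mean E-selectin-positive cell signal at least 10% of the positive control, reached in at least 60% of replicates, without over 20% cell loss; inconclusive = no rule given, readout overlaps actives, possibly toxicity-flagged; inactive = the rest, including those meeting only one limit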
Target sequence (P16581 whole entry, looked up): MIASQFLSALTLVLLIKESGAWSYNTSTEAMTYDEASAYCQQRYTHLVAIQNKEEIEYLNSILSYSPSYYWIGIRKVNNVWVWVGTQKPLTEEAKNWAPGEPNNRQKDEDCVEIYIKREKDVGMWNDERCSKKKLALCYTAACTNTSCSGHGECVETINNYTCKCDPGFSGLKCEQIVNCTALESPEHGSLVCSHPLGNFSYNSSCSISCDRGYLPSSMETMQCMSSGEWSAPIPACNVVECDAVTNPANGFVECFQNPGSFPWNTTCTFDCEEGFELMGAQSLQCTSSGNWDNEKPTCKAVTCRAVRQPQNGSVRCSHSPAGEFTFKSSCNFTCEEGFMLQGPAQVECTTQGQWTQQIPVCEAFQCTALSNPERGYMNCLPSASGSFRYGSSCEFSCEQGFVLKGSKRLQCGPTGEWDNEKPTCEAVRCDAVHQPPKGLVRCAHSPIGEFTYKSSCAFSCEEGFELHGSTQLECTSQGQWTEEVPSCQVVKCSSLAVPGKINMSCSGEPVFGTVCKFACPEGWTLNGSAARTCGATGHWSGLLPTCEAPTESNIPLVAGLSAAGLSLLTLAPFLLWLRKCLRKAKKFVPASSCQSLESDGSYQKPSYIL
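Assay system: HUVEC primary endothelial cells. Input: 3,000 HUVEC seeded per well. Doses: one compound dose added by pin transfer. Read-out basis: % PE-positive cells. Benchmarks: TNF-alpha high, DMSO low. Detection: immunofluorescence imaging. Buffer or medium: EGM-2, gelatin.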
* hit, by the source's call; ? = inconclusive; / = no result shown; ! = not active in a repeat.

SMILES	SIRT5 block	DENV2 CPE	E-sel inducer
C[C@H]1CN([C@@H](C)CO)C(=O)Cc2cc(NC(=O)CCC(F)(F)F)ccc2O[C@@H]1CN(C)C(=O)Nc1cccc2ccccc12	/	8	0
C[C@H](CO)N1C[C@H](C)[C@H](CN(C)S(=O)(=O)c2ccccc2)OCc2cnnn2CCCC1=O	-2	28*!	0
Nc1ccc(C(=O)C(=O)c2ccc(N)cc2)cc1	3	-6	/
CCOC(=O)N1CCN(C(=O)CCn2nc(-c3ccccc3)ccc2=O)CC1	-1	7	/
COc1ccc(S(=O)(=O)N2CCC(NC(=O)C(Cc3cccc(OC)c3OC)NC(C)=O)CC2)cc1 (centres undefined)	18*	10	/
CNC[C@@H]1Oc2ccc(NS(=O)(=O)c3ccc(C)cc3)cc2CC(=O)N([C@H](C)CO)C[C@H]1C	-2	42*	5
C[C@@H]1CCCCO[C@H](CN(C)C(=O)Nc2ccc(F)cc2)[C@@H](C)CN([C@@H](C)CO)C(=O)c2cc(NS(=O)(=O)c3ccc(F)cc3)ccc2O1	/	-5	0
CN1C(=O)c2cc(NC(=O)C3CC3)ccc2OC[C@H]2O[C@@H](CC(=O)NCCN3CCCC3)CC[C@H]21	-3	4	0
O=C([C@H]1[C@H](CO)[C@H]2Cn3c(ccc(C4=CCCC4)c3=O)[C@@H]1N2C(=O)c1ccncc1)N1CCOCC1	-5	-2	0
CNC[C@H]1OCCCC[C@@H](C)Oc2ccc(NS(=O)(=O)c3c(C)noc3C)cc2C(=O)N([C@@H](C)CO)C[C@H]1C	/	-17	0
Cc1ccc([C@@H]2[C@@H]3C(=O)N(c4ccccc4)C(=O)[C@@H]3[C@]3(C)C(=O)N(CC4CC4)CC(=O)N23)o1	-1	50*	0
COCC(=O)Nc1ccc2c(c1)C(=O)N(C)C[C@H](OC)[C@@H](C)CN(C(=O)c1cnccn1)[C@@H](C)CO2	-6	-1	0
COc1ccc(NC(=O)NCCN2CCN(c3cc(OC)ccc3OC)CC2)cc1	28*	-1	/
COc1ccc(-c2nc3ccc(Br)cn3c2Cc2cccc(F)c2)cc1OC	0	9	1
CCOC(=O)C1=C(C)N=c2sc(=Cc3ccc(OCC(=O)O)cc3)c(=O)n2C1c1ccc(Cl)cc1 (centres undefined)	21*	20	0
C[C@@H]1CN([C@@H](C)CO)C(=O)c2cc(NC(=O)Nc3ccccc3)ccc2O[C@@H](C)CCCCO[C@H]1CN(C)Cc1ccc(C(F)(F)F)cc1	/	-17	0
CCC(=O)Nc1ccc2c(c1)C(=O)N(C)C[C@@H](OC)[C@@H](C)CN(Cc1ccccc1)[C@H](C)CO2	0	5	0
CCCC#Cc1ccc2c(c1)O[C@H](CN(C)Cc1ccncc1)[C@H](C)CN([C@@H](C)CO)S2(=O)=O	0	6	0
C[C@@H]1CN([C@@H](C)CO)C(=O)c2cccc(NC(=O)C3CCOCC3)c2O[C@@H]1CN(C)Cc1ccc(Oc2ccccc2)cc1	-2	3	-15
COc1ccc(NC(=O)N(C)C[C@H]2OCCCC[C@H](C)Oc3ccc(NC(=O)NC(C)C)cc3C(=O)N([C@@H](C)CO)C[C@H]2C)cc1	-1	-2	0
COc1ccc([Si](C)(C)[C@@H]2[C@@H](CCO)O[C@]3(C(=O)N4c5c(cc(OC)cc53)C(C)=CC4(C)C)[C@H]2C)cc1	15*	3	/
CCCNC(=O)Nc1ccc2c(c1)OC[C@@H](C)N(C(=O)C1CCCCC1)C[C@@H](C)[C@H](OC)CN(C)C2=O	0	0	0
C[C@@H]1CN([C@@H](C)CO)C(=O)c2cc(NC(=O)Nc3ccc4c(c3)OCO4)ccc2O[C@@H]1CN(C)S(=O)(=O)c1ccccc1	5	-5	-3
C[C@@H]1CN([C@H](C)CO)C(=O)c2cccc(NC(=O)Nc3ccc(C(F)(F)F)cc3)c2O[C@H]1CN(C)Cc1ccncc1	-2	5	-10
CC(=O)N1C[C@H]2[C@@H](c3ccccc31)[C@H](CO)N2C(=O)CC1CC1	2	-5	0
C[C@H](CO)N1C[C@H](C)[C@H](CN(C)C(=O)CCC(F)(F)F)OCCCC[C@H](C)Oc2ccc(NS(=O)(=O)c3ccc(Cl)cc3)cc2C1=O	17*	-8	0
CCC(=O)Nc1ccc2c(c1)C(=O)N(C)C[C@@H](OC)[C@H](C)CN(C(=O)c1ccccn1)[C@@H](C)CO2	0	27*	0
